# Activity calls are given as the source filed them. No cut-off for these calls is given here.
# Key:
# [1] = target: T1, Aurora kinase A (Homo sapiens) (UniProt O14965); assay: Inhibition of Aurora A kinase in human HeLa Kyoto cells assessed as induction of defective chromosome alignment during metaphase at 10 uM incubated for 20 hrs; assay type: cell-based
# T1 sequence (whole entry): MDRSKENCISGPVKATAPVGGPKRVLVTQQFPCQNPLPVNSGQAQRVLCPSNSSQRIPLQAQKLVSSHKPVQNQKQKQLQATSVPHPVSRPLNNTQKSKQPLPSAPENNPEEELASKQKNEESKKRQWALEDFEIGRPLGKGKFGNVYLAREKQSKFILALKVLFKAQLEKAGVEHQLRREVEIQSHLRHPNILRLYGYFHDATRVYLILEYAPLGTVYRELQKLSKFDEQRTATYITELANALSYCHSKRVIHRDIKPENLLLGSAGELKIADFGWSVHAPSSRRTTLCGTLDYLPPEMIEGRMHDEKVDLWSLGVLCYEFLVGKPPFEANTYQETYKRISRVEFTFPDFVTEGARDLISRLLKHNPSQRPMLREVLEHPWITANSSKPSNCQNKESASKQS
# How it was run: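 HeLa Kyoto cells were treated overnight and stained for pThr288 Aurora A, α-tubulin and DNA. Cells with chromosomes not aligned on the metaphase plate were scored. Experiment repeated twice, SD. Rescue variant: cells transfected with GFP-Aurora A wild-type, Arg137Ala or Trp277Ala before treatment; only highest expressers analysed, ≥100 cells per condition.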
# Homo sapiens = species on record: Homo sapiens; assay: Selectivity index, ratio of IC50 for Aurora-B/INCENP (unknown origin) to IC50 for His-tagged human Aurora A kinase ([…] residues) expressed in Escherichia coli BL21 (DE3) Rosetta cells
# Aurora kinase A [2] = target: T2, Aurora kinase A (Homo sapiens, UniProt O14965); assay: Binding affinity to human Aurora A kinase expressed in Escherichia coli BL21 cells incubated for 1 hr by active site directed binding competition assay
# T2 sequence (O14965 whole entry): T1 sequence (whole entry)
# How it was run: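 Kinome scan of 456 kinases using an active-site-directed binding competition assay, followed by determination of binding affinities (Kd). Aurora B in this scan was free enzyme without INCENP.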
# Aurora kinase B = Aurora kinase B (Homo sapiens, UniProt Q96GD4); assay: Inhibition of Aurora B kinase in human HeLa Kyoto cells assessed as induction of accumulation of cells at 8N DNA contant incubated for 48 hrs at 10 uM by flow cytometry; assay type: cell-based
# Sequence of Aurora kinase B (Q96GD4 whole entry): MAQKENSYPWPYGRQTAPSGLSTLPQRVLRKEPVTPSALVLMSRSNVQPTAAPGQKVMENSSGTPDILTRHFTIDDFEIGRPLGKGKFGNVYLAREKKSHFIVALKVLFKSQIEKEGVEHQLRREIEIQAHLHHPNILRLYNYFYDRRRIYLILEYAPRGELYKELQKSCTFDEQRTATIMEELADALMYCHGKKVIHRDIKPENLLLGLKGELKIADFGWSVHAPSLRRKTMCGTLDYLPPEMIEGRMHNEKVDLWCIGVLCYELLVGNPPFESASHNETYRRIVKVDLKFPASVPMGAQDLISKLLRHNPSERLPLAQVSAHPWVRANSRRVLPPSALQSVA
# How it was run: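 Cells were treated for 48 h, stained with propidium iodide, and DNA content was analysed by flow cytometry. Cells with 8N and 16N DNA content were scored as a readout of defective cytokinesis.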
# Aurora kinase A [3] = target: T2, Aurora kinase A; assay: Inhibition of His-tagged human Aurora A kinase ([…] residues) expressed in Escherichia coli BL21 (DE3) Rosetta cells using biotinylated STK2 substrate incubated for 30 mins by HTRF assay
# Aurora kinase A [4] = target: T2, Aurora kinase A; assay: Inhibition of Aurora A kinase autophosphorylation at Thr288 in human HeLa Kyoto cells incubated for 20 hrs; assay type: cell-based
compound,measurement,setting,value
CCc1ccc(/N=C2\S/C(=C\c3ccnc(Nc4ccc(C(=O)O)cn4)c3)C(=O)N2C)cc1,inhibition,[1],Active
same,Ratio IC50,Homo sapiens,75
same,Kd,Aurora kinase A [2],5 nM
same,inhibition,Aurora kinase B,Active
same,IC50,Aurora kinase A [3],2 nM
same,IC50,Aurora kinase A [4],760 nM
